Data published in ChEMBL document CHEMBL1145924 (J Med Chem, 2003).
Several values for one entry are separate records, joined by “and”; a condition that tells them apart may be missing. Equal entries are not always repeated.

Experiments:
[1] = target: Histamine H1 receptor (Rattus norvegicus) (UniProt P31390); test: Maximum response (E max) against H1 receptor in rat aorta; assay type: tissue-based
[2] = target: Histamine H1 receptor (Cavia porcellus) (UniProt P31389); test: Concentration required for agonistic activity against histamine H1 receptor in guinea pig ileum; assay type: functional, tissue-based
Histamine H1 receptor (Cavia porcellus), sequence (P31389 whole entry): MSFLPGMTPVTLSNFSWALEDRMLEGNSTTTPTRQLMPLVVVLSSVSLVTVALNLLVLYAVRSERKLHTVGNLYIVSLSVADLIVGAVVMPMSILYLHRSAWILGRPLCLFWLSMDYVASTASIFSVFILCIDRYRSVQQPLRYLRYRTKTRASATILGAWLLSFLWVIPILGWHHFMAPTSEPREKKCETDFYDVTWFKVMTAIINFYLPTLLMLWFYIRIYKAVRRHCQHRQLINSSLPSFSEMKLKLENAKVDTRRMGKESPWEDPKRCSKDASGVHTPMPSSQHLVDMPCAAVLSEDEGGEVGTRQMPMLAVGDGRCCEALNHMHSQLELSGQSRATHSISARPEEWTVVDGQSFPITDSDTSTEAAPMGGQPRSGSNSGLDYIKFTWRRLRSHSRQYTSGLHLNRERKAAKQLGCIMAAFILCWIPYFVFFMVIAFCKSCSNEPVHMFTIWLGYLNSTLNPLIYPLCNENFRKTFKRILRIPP

[3] = target: Histamine H1 receptor (Cavia porcellus) (UniProt P31389); test: Maximum response (E max) against histamine H1 receptor in guinea pig ileum; assay type: tissue-based
[4] = target: Histamine H1 receptor (Cavia porcellus) (UniProt P31389); test: (§1) Equilibrium dissociation constant (pKp) against histamine H1 receptor in guinea pig ileum; assay type: tissue-based
[5] = species on record: Cavia porcellus; test: Apparent pA2 value of compound at 10 nM concentration of mepyramine in guinea pig aorta
[6] = target: Histamine H1 receptor (Cavia porcellus) (UniProt P31389); test: Concentration required for agonistic activity against histamine in guinea pig ileum; assay type: functional, tissue-based
[7] = target: Histamine H3 receptor (Cavia porcellus, UniProt Q9JI35); test: Tested for Antagonistic activity at histamine H3 receptor in guinea pig ileal longitudinal muscle in the presence of mepyramine at a concentration of 1-3 micro M; assay type: functional; conditions: read-out: pA2 (converted)
Histamine H3 receptor, sequence (Q9JI35 whole entry): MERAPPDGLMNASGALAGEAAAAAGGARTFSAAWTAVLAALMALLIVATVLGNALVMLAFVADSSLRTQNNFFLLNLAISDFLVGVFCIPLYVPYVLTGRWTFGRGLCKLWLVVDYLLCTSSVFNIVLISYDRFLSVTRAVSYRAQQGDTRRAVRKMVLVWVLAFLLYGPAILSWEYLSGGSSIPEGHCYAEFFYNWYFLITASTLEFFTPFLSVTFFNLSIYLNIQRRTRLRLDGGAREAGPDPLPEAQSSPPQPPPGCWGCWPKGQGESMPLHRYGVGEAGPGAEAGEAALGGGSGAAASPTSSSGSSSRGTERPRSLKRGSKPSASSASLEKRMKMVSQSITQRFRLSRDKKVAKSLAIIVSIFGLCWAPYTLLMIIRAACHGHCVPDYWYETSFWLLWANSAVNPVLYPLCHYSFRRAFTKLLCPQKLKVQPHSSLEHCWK
Procedure, shortened: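 Field-stimulated ileal longitudinal muscle (15 V, 0.5 ms, 0.1 Hz), 37 °C, mepyramine 1–3 μM throughout. […] Antagonists used only at concentrations not blocking M3 receptors; apparent pA2 from rightward shift.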

[8] = target: T1, Histamine H1 receptor (Rattus norvegicus, UniProt P31390); test: Apparent pA2 value of compound at 50 nM concentration of mepyramine in rat aorta; assay type: functional, tissue-based; conditions: read-out: pA2 (converted)
T1 sequence (P31390 whole entry): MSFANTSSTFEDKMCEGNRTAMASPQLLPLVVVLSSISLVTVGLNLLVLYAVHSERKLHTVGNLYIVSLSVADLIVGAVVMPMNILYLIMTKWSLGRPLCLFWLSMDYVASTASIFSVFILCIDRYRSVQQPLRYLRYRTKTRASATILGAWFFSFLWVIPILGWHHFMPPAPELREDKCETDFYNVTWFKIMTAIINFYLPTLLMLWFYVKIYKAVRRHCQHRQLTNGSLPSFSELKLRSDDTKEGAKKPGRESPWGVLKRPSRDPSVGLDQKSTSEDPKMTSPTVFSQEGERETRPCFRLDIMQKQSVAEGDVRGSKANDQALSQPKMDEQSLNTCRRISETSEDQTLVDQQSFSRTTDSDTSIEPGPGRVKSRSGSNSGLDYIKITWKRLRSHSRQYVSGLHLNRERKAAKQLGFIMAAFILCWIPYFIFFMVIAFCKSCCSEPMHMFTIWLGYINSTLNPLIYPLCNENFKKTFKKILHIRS

[9] = target: Histamine H1 receptor (Cavia porcellus) (UniProt P31389); test: Maximum response (E max) against H1 receptor in guinea pig ileum; assay type: tissue-based
[10] = target: T2, Histamine H1 receptor (Cavia porcellus, UniProt P31389); test: Effective concentration against histamine H1 receptor in guinea pig ileum; assay type: tissue-based
T2 sequence (P31389 whole entry): as the sequence (P31389 whole entry) above

[11] = target: Muscarinic acetylcholine receptor M3 (Cavia porcellus, UniProt Q8VH26); test: Antagonistic activity for carbachol induced contractions in guinea pig ileum against Muscarinic acetylcholine receptor M3 in the presence of mepyramine at a concentration of 1-3 micro M; assay type: functional, tissue-based; conditions: read-out: pA2 (converted)
Muscarinic acetylcholine receptor M3, sequence (Q8VH26 whole entry): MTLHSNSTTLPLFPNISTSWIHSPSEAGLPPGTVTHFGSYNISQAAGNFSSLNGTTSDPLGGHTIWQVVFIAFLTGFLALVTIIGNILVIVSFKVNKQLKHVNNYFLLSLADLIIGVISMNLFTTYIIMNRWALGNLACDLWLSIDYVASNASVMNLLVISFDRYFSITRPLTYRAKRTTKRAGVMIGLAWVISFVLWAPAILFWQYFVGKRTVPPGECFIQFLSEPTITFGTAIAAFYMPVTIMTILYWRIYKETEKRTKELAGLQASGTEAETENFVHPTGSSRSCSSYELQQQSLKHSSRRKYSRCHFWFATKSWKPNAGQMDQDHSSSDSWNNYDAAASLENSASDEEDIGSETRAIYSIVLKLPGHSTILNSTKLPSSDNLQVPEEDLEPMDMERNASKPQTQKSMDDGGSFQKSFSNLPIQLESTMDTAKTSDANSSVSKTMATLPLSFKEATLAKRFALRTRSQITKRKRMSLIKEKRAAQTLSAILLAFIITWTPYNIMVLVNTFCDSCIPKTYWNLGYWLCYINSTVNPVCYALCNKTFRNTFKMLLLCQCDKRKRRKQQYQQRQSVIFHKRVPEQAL

[12] = species on record: Cavia porcellus; test: Full pA2 value of compound at 3-30 nM concentration of mepyramine in guinea pig ileum; assay type: functional; conditions: read-out: pA2 (converted)
[13] = target: T2, Histamine H1 receptor; test: Effective concentration against histamine H1 receptor in endothelium-Denuded rings of guinea pig Aorta
[14] = target: T1, Histamine H1 receptor; test: (§2) Effective concentration against histamine H1 receptor in rat aorta
[15] = target: Histamine H2 receptor (Cavia porcellus) (UniProt P47747); conditions: Cardiac atrium
Histamine H2 receptor (Cavia porcellus), sequence (P47747 whole entry): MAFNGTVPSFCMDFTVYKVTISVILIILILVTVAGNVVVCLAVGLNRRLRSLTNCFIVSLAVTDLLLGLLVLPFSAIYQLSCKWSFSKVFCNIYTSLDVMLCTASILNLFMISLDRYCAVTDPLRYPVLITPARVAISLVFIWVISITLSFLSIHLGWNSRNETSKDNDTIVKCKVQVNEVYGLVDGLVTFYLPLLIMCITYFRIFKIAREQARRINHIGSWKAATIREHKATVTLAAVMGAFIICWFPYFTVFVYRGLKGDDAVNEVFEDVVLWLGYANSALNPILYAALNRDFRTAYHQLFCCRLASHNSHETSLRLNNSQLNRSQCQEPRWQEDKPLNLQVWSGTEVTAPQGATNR

[16] = target: T2, Histamine H1 receptor; test: Apparent pA2 value of compound at 10 nM concentration of mepyramine in guinea pig aorta
[17] = species on record: Cavia porcellus; test: Apparent pA2 value at 3 nM concentration of mepyramine in guinea pig ileum; assay type: functional; conditions: read-out: pA2 (converted)
[18] = species on record: Cavia porcellus; test: Apparent pA2 value of compound at 3 nM concentration of mepyramine in guinea pig ileum
[19] = species on record: Cavia porcellus; test: Apparent pD2 value of compound at 3 nM concentration of mepyramine in guinea pig ileum; assay type: functional
[20] = species on record: Cavia porcellus; test: Full pA2 value of compound at 2-100 nM concentration of mepyramine in guinea pig ileum; assay type: functional; conditions: read-out: pA2 (converted)
[21] = target: Histamine H1 receptor (Cavia porcellus) (UniProt P31389); test: Maximum response (E max) against Histamine H1 receptor in guinea pig ileum; assay type: tissue-based
[22] = target: Histamine H2 receptor (Cavia porcellus, UniProt P47747); test: Tested for inhibition of histamine H2 receptor-induced rise in heart rate in guinea pig right atrium in the presence of mepyramine at a concentration of 0.3 micro M; assay type: tissue-based, Cardiac atrium
Histamine H2 receptor, sequence (P47747 whole entry): as above

[23] = target: T2, Histamine H1 receptor; test: Apparent pA2 value of compound at 10 nM concentration of mepyramine in guinea pig aorta; remark: listed apart in the source
[24] = species on record: Cavia porcellus; test: Apparent pA2 value of compound at 100 nM concentration of mepyramine in guinea pig aorta
[25] = target: T2, Histamine H1 receptor; test: Apparent pA2 value of compound at 10 nM concentration of mepyramine in guinea pig aorta; remark: listed apart in the source
[26] = species on record: Cavia porcellus; test: tissue or blood; conditions: Ileum, read-out: pA2 (converted)
[27] = target: T1, Histamine H1 receptor; test: as §2; assay type: tissue-based
[28] = target: Histamine H1 receptor (Cavia porcellus) (UniProt P31389); test: as §1; assay type: functional, tissue-based

Histamine H1 receptor (Rattus norvegicus), sequence (P31390 whole entry): as the sequence (P31390 whole entry) above

| Structure (SMILES) | Emax [3] | pKp [4] | Concentration [6] [µM] | Kb [7] [nM] | EC50 [10] [nM] | Kb [11] [nM] | EC50 [13] [nM] | pD2 [15] | Kb [17] [nM] | also measured |
| --- | --- | --- | --- | --- | --- | --- | --- | --- | --- | --- |
| NCCc1c[nH]c(CCC(c2ccccc2)c2ccccc2)n1 | 100% and 84% | 6.04 | – | – | – | – | – | – | – | Emax [1]: 50%; Concentration [2]: 3 µM; Kb [5]: 0.977 nM |
| c1ccc(C(CCc2nc(CCNCCCCc3ccccn3)c[nH]2)c2ccccc2)cc1 | 89% | 7.45 | 3 | > 501 | 6.92 | 741 | 14.1 | 4.78 | – | Emax [1]: 65%; Kb [8]: 6.17 nM; Emax [9]: 89%; Kb [12]: 0.661 nM; EC50 [14]: 240 nM; Kb [16]: 1.62 nM |
| c1ccc(C(CCc2nc(CCNCCCCCc3cccnc3)c[nH]2)c2ccccc2)cc1 | 84% | 6.61 | 3 | > 316 | 26.3 | 562 | – | 5.25 | 1.48 | – |
| CNCCc1cnc(CCC(c2ccccc2)c2ccccc2)[nH]1 | – | – | – | – | – | – | 39.8 | – | – | – |
| c1ccc(C(CCc2nc(CCNCCCCc3c[nH]cn3)c[nH]2)c2ccccc2)cc1 | 86% | 6.17 | 10 | 10.2 | 123 | 417 | – | 4.12 | – | Kb [18]: 1.7 nM |
| c1ccc(C(CCc2nc(CCNCCCCCc3ccncc3)c[nH]2)c2ccccc2)cc1 | 57% | 5.9 | 10 | – | 95.5 | – | – | 4.12 | – | pD2 [19]: 8.63 |
| c1ccc(C(CCc2nc(CCNCCc3cnc[nH]3)c[nH]2)c2ccccc2)cc1 | – | 7.67 | – | > 1000 | 5.5 | 4790 | 9.77 | – | – | Kb [20]: 1.48 nM; Emax [1]: 56%; Concentration [2]: 0.1 µM; Emax [21]: 96%; Kb [8]: 9.55 nM; Emax [9]: 96%; EC50 [22]: 10 µM; EC50 [14]: 295 nM; Kb [23]: 3.24 nM |
| c1ccc(C(CCc2nc(CCNCCCCc3cccnc3)c[nH]2)c2ccccc2)cc1 | 88% | 6.88 | 3 | – | 13.5 | – | – | 4.77 | 1.7 | – |
| CNCCc1c[nH]c(CCC(c2ccccc2)c2ccccc2)n1 | – | 6.45 | – | – | – | – | – | – | – | Kb [24]: 1.78 nM |
| c1ccc(C(CCc2nc(CCNCCCCc3ccncc3)c[nH]2)c2ccccc2)cc1 | 84% | 6.56 | 10 | – | 24 | – | – | 4.59 | 1.12 | – |
| c1ccc(C(CCc2nc(CCNCCCCCc3ccccn3)c[nH]2)c2ccccc2)cc1 | 83% | 6.74 | 3 | > 316 | 15.5 | 513 | – | 5.02 | 1.82 | – |
| c1ccc(C(CCc2nc(CCNCCCc3ccccn3)c[nH]2)c2ccccc2)cc1 | – | 7.13 | 3 | > 316 | 21.4 | 457 | – | 4.96 | – | Emax [9]: 80%; Kb [18]: 1.66 nM |
| c1ccc(C(CCc2nc(CCNCCc3cccnc3)c[nH]2)c2ccccc2)cc1 | 64% | 6.52 | 10 | > 501 | 77.6 | 7080 | 83.2 | 4.62 | 0.851 | Emax [9]: 64%; Kb [25]: 3.24 nM |
| NCCc1c[nH]cn1 [HISTAMINE] | – | – | – | – | – | – | – | – | – | Kb [26]: 0.851 nM |
| c1ccc(C(CCc2nc(CCNCCCc3ccncc3)c[nH]2)c2ccccc2)cc1 | 48% | 5.69 | 10 | – | 269 | – | – | 4.36 | – | pD2 [19]: 8.49 |
| NCCc1cnc(CCC(c2ccccc2)c2ccccc2)[nH]1 | – | – | – | – | – | – | 158 | – | – | – |
| c1ccc(C(CCc2nc(CCNCCCc3cccnc3)c[nH]2)c2ccccc2)cc1 | 48% | 6.18 | 10 | – | 117 | – | – | 4.05 | 1.82 | – |
| c1ccc(C(CCc2nc(CCNCCc3ccncc3)c[nH]2)c2ccccc2)cc1 | 78% | 6.02 | 10 | > 501 | 115 | 1000 | – | 4.37 | 1.48 | – |
| c1ccc(C(CCc2nc(CCNCCCc3c[nH]cn3)c[nH]2)c2ccccc2)cc1 | 95% | 7.14 | 0.1 | 123 | 13.5 | 776 | – | 3.92 | 1.86 | – |
| c1ccc(C(CCc2nc(CCNCCc3ccccn3)c[nH]2)c2ccccc2)cc1 | 92% | – | 10 | > 501 | 21.4 | 5010 | 81.3 | 4.37 | – | Emax [1]: 59%; EC50 [27]: 525 nM; Kb [8]: 10.5 nM; Emax [9]: 92%; pKp [28]: 7.15; Kb [18]: 1.74 nM; Kb [16]: 4.37 nM |
